Legend:
[1] = target: T1, Low molecular weight protein-tyrosine phosphatase A (Mycobacterium tuberculosis, UniProt P9WIA1); test: Inhibition of Mycobacterium tuberculosis PTP-A
T1 sequence (P9WIA1 whole entry): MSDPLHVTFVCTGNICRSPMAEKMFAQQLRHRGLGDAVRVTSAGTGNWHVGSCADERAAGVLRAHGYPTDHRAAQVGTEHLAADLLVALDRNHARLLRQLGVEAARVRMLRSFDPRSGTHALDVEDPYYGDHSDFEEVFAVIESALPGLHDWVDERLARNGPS

[2] = target: T2, Tyrosine-protein phosphatase non-receptor type 1 (Homo sapiens, UniProt P18031); test: Inhibition of human PTP1B expressed in Escherichia coli BL21 DE3 using p-nitrophenyl phosphate as substrate measured for 10 mins by spectrofluorimetry
T2 sequence (P18031 whole entry): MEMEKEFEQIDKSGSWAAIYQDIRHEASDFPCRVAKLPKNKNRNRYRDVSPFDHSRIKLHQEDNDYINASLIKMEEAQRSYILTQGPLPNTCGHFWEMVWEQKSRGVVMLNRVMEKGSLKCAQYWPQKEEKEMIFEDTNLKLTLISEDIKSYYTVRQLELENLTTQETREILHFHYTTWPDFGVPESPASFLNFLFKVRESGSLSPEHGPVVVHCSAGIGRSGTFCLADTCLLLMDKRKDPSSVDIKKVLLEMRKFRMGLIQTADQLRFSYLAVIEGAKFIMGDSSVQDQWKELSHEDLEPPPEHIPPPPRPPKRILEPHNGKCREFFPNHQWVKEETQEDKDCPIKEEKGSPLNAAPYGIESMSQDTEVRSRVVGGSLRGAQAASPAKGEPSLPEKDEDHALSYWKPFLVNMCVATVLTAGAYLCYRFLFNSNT

[3] = target: T3, Phosphotyrosine-protein phosphatase PTPB (Mycobacterium tuberculosis) (UniProt P96830); test: Inhibition of Mycobacterium tuberculosis PTP-B using p-nitrophenyl phosphate as substrate at 25 uM measured for 10 mins by spectrofluorimetry
T3 sequence (whole entry): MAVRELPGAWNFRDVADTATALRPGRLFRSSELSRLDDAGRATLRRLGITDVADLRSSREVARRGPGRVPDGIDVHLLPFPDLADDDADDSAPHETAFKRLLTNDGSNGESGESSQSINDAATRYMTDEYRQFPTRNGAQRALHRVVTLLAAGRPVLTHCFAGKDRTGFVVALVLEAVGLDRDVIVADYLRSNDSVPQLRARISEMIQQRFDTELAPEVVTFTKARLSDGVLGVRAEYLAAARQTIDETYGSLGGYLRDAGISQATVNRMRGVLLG
How it was run: (§1)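 Single-point screen at 25 μM final compound, added from 1.0 × 10−3 M DMSO stock, with recombinant Mtb PtpA or PtpB (0.4 μg/μL final) in 20 mM imidazole pH 7.0 with 40 mM pNPP. Reaction started by adding enzyme. p-Nitrophenol release read at 410 nm every min for 10 min at 37 °C. Residual activity was taken from the absorbance difference between 6 and 2 min; two experiments, each in triplicate.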

[4] = target: T4, Phosphotyrosine-protein phosphatase PTPB (Mycobacterium tuberculosis, UniProt P96830); test: Competitive inhibition of Mycobacterium tuberculosis PTP-B using p-nitrophenyl phosphate as substrate measured for 10 mins by Lineweaver-Burk plot analysis
T4 sequence (P96830 whole entry): T3 sequence (whole entry)
How it was run: (§2)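 Kinetic mode determined with recombinant Mtb enzyme (PtpA or PtpB) using the screening conditions (20 mM imidazole pH 7.0, 37 °C, A410 read each minute for 10 min) but with pNPP varied over 0.5, 1.5, 3, 6, 8, 10, 15 and 25 mM. At least three inhibitor concentrations in the 5–60 μM range were used. Ki and mechanism were taken from Lineweaver–Burk double-reciprocal plots.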

[5] = target: T4, Phosphotyrosine-protein phosphatase PTPB; test: Inhibition of Mycobacterium tuberculosis PTP-B using p-nitrophenyl phosphate as substrate measured for 10 mins by spectrofluorimetry
How it was run: (§3)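 A410 read each minute over 10 min at 37 °C. Residual activity compared with wells without inhibitor; IC50 by linear regression of % inhibition against concentration. Triplicate, two independent experiments.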

[6] = target: T5, Low molecular weight protein-tyrosine phosphatase A (Mycobacterium tuberculosis) (UniProt P9WIA1); test: Inhibition of Mycobacterium tuberculosis PTP-A using p-nitrophenyl phosphate as substrate at 25 uM measured for 10 mins by spectrofluorimetry; how it was run: as §1
T5 sequence (whole entry): T1 sequence (P9WIA1 whole entry)

[7] = target: T1, Low molecular weight protein-tyrosine phosphatase A; test: Inhibition of Mycobacterium tuberculosis PTP-A using p-nitrophenyl phosphate as substrate measured for 10 mins by spectrofluorimetry; how it was run: as §3
[8] = Solubility of the compound; format: physicochemical
[9] = target: T5, Low molecular weight protein-tyrosine phosphatase A (Mycobacterium tuberculosis); test: Ratio of IC50 to Ki for Mycobacterium tuberculosis protein tyrosine phosphatase-A
[10] = Selectivity index, ratio of IC50 for human PTP1B to IC50 for Mycobacterium tuberculosis PTP-A
How it was run: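 Selectivity index calculated as IC50 for human PTP1B divided by IC50 for Mtb PtpA. Both IC50 values came from pNPP hydrolysis assays read at 410 nm for 10 min at 37 °C.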

[11] = target: T1, Low molecular weight protein-tyrosine phosphatase A; test: Competitive inhibition of Mycobacterium tuberculosis PTP-A using p-nitrophenyl phosphate as substrate measured for 10 mins by Lineweaver-Burk plot analysis; how it was run: as §2

| Structure (SMILES) | IC50 [1] [µM] | IC50 [2] [µM] | inhibition [3] [%] | Ki [4] [µM] | IC50 [5] [µM] | inhibition [6] [%] | IC50 [7] [µM] | solubility [8] | Ratio [9] | Ratio IC50 [10] | Ki [11] [µM] |
| --- | --- | --- | --- | --- | --- | --- | --- | --- | --- | --- | --- |
| COc1cc(-c2[nH]ccc2Cl)oc1C1=C2N=C3C=C2[C@H](C(C)C)[C@H]1CCCCCCCC3 [ROSEOPHILIN] | 8.8 |  |  |  |  |  |  |  |  |  |  |
| O=C(/C=C/c1ccc2ccccc2c1)c1ccc(Br)cc1 |  | 29 | 42 | 10 | 25 | 11 | > 50 | soluble |  |  |  |
| O=C(/C=C/c1ccccc1[N+](=O)[O-])c1ccc2ccccc2c1 |  |  | 32 |  | 54 | 10 |  | soluble |  |  |  |
| O=C(/C=C/c1ccc([N+](=O)[O-])cc1)c1ccc2ccccc2c1 |  |  | 39 |  | 62 | 18 |  | soluble |  |  |  |
| COc1ccc(C(=O)/C=C/c2ccc(OCc3ccccc3)c(OC)c2)c(OC)c1 |  | 263 | 0 |  | > 100 | 40 | 15 | soluble | 1.3 | 18 | 12 |
| O=C(/C=C/c1ccc2c(c1)OCO2)c1cccc([N+](=O)[O-])c1 |  | 107 | 6 |  | > 100 | 26 | 45 | soluble | 1.5 | 2.4 | 29 |
| O=C(/C=C/c1ccccc1[N+](=O)[O-])c1ccc2c(c1)OCO2 |  |  | 43 |  | 81 | 0 |  | soluble |  |  |  |
| O=C(/C=C/c1ccc(C(F)(F)F)cc1)c1ccc2ccccc2c1 |  |  | 37 |  | 339 | 43 | 331 | soluble |  |  |  |
| O=C(/C=C/c1ccc2ccccc2c1)c1ccc[nH]1 |  |  | 37 |  | 81 | 16 |  | soluble |  |  |  |
| O=C(/C=C/c1ccc2c(c1)OCO2)c1ccc([N+](=O)[O-])cc1 |  | 23 | 34 | 13 | 51 | 33 | 62 | soluble |  |  |  |
| Cc1ccc(C(=O)/C=C/c2ccc3ccccc3c2)cc1 |  |  | 34 |  | 135 | 10 |  | soluble |  |  |  |
| O=C(O)c1ccc(/C=C/C(=O)c2ccc3ccccc3c2)cc1 |  | 3090 | 70 | 8 | 12 | 9 | > 100 | soluble |  |  |  |
| Cc1ccc(/C=C/C(=O)c2ccc3c(c2)OCO3)o1 |  |  | 8 |  |  | 40 | 169 | soluble |  |  |  |
| O=C(/C=C/c1ccc(Cl)c(Cl)c1)c1ccc2c(c1)OCO2 |  |  | 0 |  |  | 35 | 151 | soluble |  |  |  |
| O=C(/C=C/c1ccc(-c2cc(C(F)(F)F)ccc2Cl)o1)c1ccc2c(c1)OCO2 |  |  | 16 |  |  | 36 | 174 | soluble |  |  |  |
| CCCCCC1=C/C(=C/c2[nH]c(-c3ccc[nH]3)cc2OC)N=C1C [PRODIGIOSIN] | 8.8 |  |  |  |  |  |  |  |  |  |  |
| O=C(/C=C/c1ccc2ccccc2c1)c1ccc(Cl)s1 |  | 100 | 49 |  | 57 | 31 | 32 | soluble | 1.4 | 3.1 | 23 |
| O=C(/C=C/c1ccc(Cl)cc1Cl)c1ccc2ccccc2c1 |  |  | 47 |  | 417 | 10 |  | soluble |  |  |  |
